These entries were drawn from the full list.
PGC1a acetyl up: raises PGC1a acetylation signal in U2OS cells | 350,000 compounds, 0.21% hits | AID 651723 | U2OS PGC1a acetylation AlphaScreen, overnight | activation, % at 15.6 µM;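 active = every replicate reaching activation of at least 50%, whatever the mean replicate activation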;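 note: hits raise the AlphaScreen acetylation signal above neutral controls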
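System: flag-PGC1a/GCN5 U2OS cells / Input: 7000 cells/well / Compound: single test concentration per compound / Incubation: overnight compound treatment, 37 °C / Technique: AlphaScreen on lysates with anti-acetyl-lysine antibody, acceptor and donor beads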
* hit, by the source's call.

For COc1cc(CN2C[C@@H]3N[C@H](C2)C3c2ccc(-c3cccc(OC)c3)cc2)cc(OC)c1 (stereo partly specified) the results were PGC1a acetyl up 69*.
Screening COc1ccccc1C(=O)Nc1nnc(CCc2ccccc2)s1 returned PGC1a acetyl up 69*.
`O=C(Cc1ccncc1)NCC[C@H]1CC[C@@H](NC(=O)C2CC2)[C@H](CO)O1` gave PGC1a acetyl up -62.
For CC(=O)n1nc2nc(C)cc(C)c2c1N the results were PGC1a acetyl up -41.
Screening COc1cc(-c2nnn(CC#N)n2)ccc1OCc1ccccc1 returned PGC1a acetyl up 212*.
`CCn1c(C)c(C)c2cc(C(=O)NCCN3CCOCC3)ccc21` gave PGC1a acetyl up -46.
O=C(c1ccccc1)C1OC1C(=O)c1ccccc1 (stereo unspecified) was read as PGC1a acetyl up 77*.
For COc1ccc(C2c3[nH]c4ccccc4c3C[C@H]3C(=O)N(c4ccccc4C(=O)N4CCC[C@@H]4C(=O)O)C(=O)N23)cc1 (stereo partly specified) the results were PGC1a acetyl up -44.
O=C(Cn1cc(C(=O)c2cccs2)c2ccccc21)NCC1CCCO1 (stereo unspecified) was read as PGC1a acetyl up 86*.
Screening CC1C(=O)NN=C1C(=O)N/N=C\C(Br)=C\c1ccccc1 (stereo unspecified) returned PGC1a acetyl up 404*.
`COc1cc(C2C(C#N)=C(N)Oc3c2oc(CO)cc3=O)cc(OC)c1OC` (stereo unspecified) gave PGC1a acetyl up 102*.
For Cc1noc(C)c1NC(=O)N(C)C[C@@H]1OCCCC[C@@H](C)Oc2ccc(N(C)C)cc2C(=O)N([C@@H](C)CO)C[C@H]1C the results were PGC1a acetyl up -59.
For C=CCNC(=S)N1CCN(CCN=CC2=C(O)CC(c3ccco3)CC2=O)CC1 (stereo unspecified) the results were PGC1a acetyl up -40.
Screening CSc1n[nH]c(NCc2ccccc2)n1 returned PGC1a acetyl up -42.
For CN1CCN2c3ncccc3Cc3ccccc3[C@@H]2C1 the results were PGC1a acetyl up -46.
Screening COc1cccc(N(CC(=O)NCc2cccnc2)S(C)(=O)=O)c1 returned PGC1a acetyl up 89*.
`O=C(Nc1nc(-c2ccccn2)cs1)c1ccccc1-n1cnnn1` gave PGC1a acetyl up -43.
Screening COc1ccc(S(=O)(=O)N(C)C[C@@H]2Oc3ccc(NS(=O)(=O)c4cn(C)cn4)cc3C(=O)N([C@H](C)CO)C[C@@H]2C)cc1 returned PGC1a acetyl up -53.
`CSCC[C@H](NC(=O)c1ccc(Br)o1)c1nnc2ccccn12` gave PGC1a acetyl up -43.
COc1cccc(S(=O)(=O)N2C[C@@H]3N[C@H](C2)C3c2ccc(-c3ccccc3C)cc2)c1 (stereo partly specified) was read as PGC1a acetyl up 242*.
CCN(CC)Cc1c(O)ccc2c([N+](=O)[O-])c(C)n(-c3ccc(OC)cc3)c12 was read as PGC1a acetyl up -46.
Screening CO[C@H]1CN(C)C(=O)c2cc(NS(C)(=O)=O)ccc2OC[C@H](C)N(C(=O)NC(C)C)C[C@H]1C returned PGC1a acetyl up -48.
For C[C@@H]1CN([C@H](C)CO)C(=O)c2cc(NS(=O)(=O)c3ccc(F)cc3)ccc2O[C@H]1CN(C)Cc1ccc(C(F)(F)F)cc1 the results were PGC1a acetyl up -56.
Screening CCCCC(C(=O)O)C(C)CC(=O)Nc1nncs1 (stereo unspecified) returned PGC1a acetyl up -45.
Screening Cc1ccc(C)c(C(=O)Cn2ncc(Cl)c(Cl)c2=O)c1 returned PGC1a acetyl up 485*.
For CCOc1ccc(NC(=O)CN2CCC(n3cnc4cc(F)ccc43)CC2)cc1 the results were PGC1a acetyl up 67*.
Screening CCNC(=O)NC(=O)COc1ccccc1C#N returned PGC1a acetyl up -45.
`COc1cnc(-c2ccccn2)nc1Sc1ccc(C)cc1` gave PGC1a acetyl up -60.
For CN(c1ncnc(N)c1[N+](=O)[O-])C1CCS(=O)(=O)C1 (stereo unspecified) the results were PGC1a acetyl up -58.
For CCCCCCNC(=O)O[C@@]12CN(S(=O)(=O)c3ccc(C)cc3)C[C@]1(O)Cn1c(=O)n(CCCCCC)c(=O)n1C2 the results were PGC1a acetyl up -69.
`COc1ccc(OCC(=O)NNC(=O)c2c(-c3ccccc3Cl)noc2C)cc1` gave PGC1a acetyl up -62.
`Cc1cc(C2=NNC(=NCCc3ccccc3)SC2)c(C)n1-c1c(C)n(C)n(-c2ccccc2)c1=O` gave PGC1a acetyl up -63.
`COc1ccc(-c2cnc3c(c2)C(=O)N([C@H](C)CO)C[C@@H](C)[C@@H](CN(C)C(=O)Nc2c(C)noc2C)O3)cc1` gave PGC1a acetyl up -43.
`O=C(Cc1csc(N2CCOCC2)n1)N/N=C/c1cccc(O)c1` gave PGC1a acetyl up -56.
`O=C(Cc1ccc([N+](=O)[O-])cc1)N/N=C/c1ccc([N+](=O)[O-])o1` gave PGC1a acetyl up 302*.
CC(C)c1nnc(NC(=O)CCS(=O)(=O)c2nc(-c3cccs3)cc(C(F)(F)F)n2)s1 was read as PGC1a acetyl up 103*.
For Cc1ccccc1S(=O)(=O)N[C@H]1CC[C@H](CCn2cc(Cc3ccccc3)nn2)O[C@@H]1CO the results were PGC1a acetyl up -61.
Screening CCOc1ccc(CN2CCNC(=O)C2CC(=O)NCc2ccccn2)cc1 (stereo unspecified) returned PGC1a acetyl up -48.
For C[C@H](CO)N1C[C@H](C)[C@@H](CN(C)Cc2ccc(C(F)(F)F)cc2)OCc2cnnn2CCCC1=O the results were PGC1a acetyl up -55.
Screening CNC(=O)COC(=O)c1cc(-c2ccco2)nc2ccccc12 returned PGC1a acetyl up -46.
Screening C=CCn1c(C)nnc1SCC(=O)NC1CC1 returned PGC1a acetyl up -50.
For O=C/C=C/c1ccc(-c2ccccc2)cc1 the results were PGC1a acetyl up 74*.
`C[C@@H]1CN([C@H](C)CO)C(=O)Cc2cc(NC(=O)Nc3ccccc3)ccc2O[C@H]1CN(C)Cc1ccccc1` gave PGC1a acetyl up -61.
Screening COc1cccc(C(=O)/C=C/c2ccc(OCC#N)c(OC)c2)c1 returned PGC1a acetyl up 183*.
For Cc1ccc(NC2=C(Cl)C(=O)c3ccccc3C2=O)cc1 the results were PGC1a acetyl up -53.
`COc1ccc(S(=O)(=O)N(C)C[C@H]2Oc3cc(C4=CCCC4)ccc3S(=O)(=O)N([C@H](C)CO)C[C@@H]2C)cc1` gave PGC1a acetyl up -51.
CC1=C(C(=O)OCc2ccc3c(c2)OCO3)C(c2ccc(Cl)cc2)NC(=O)N1 (stereo unspecified) was read as PGC1a acetyl up -43.
For CCn1c(SCC(=O)Nc2ccc(OC)c(OC)c2)nnc1-c1cccs1 the results were PGC1a acetyl up -41.
`NS(=O)(=O)c1cccc(NC(=O)CSc2ccccn2)c1` gave PGC1a acetyl up -48.
`C=CCC1NS(=O)(=O)OC(CCc2ccccc2)C1O` (stereo unspecified) gave PGC1a acetyl up 104*.
